Data from ChEMBL document CHEMBL1275524, “Activities of antifungal agents against yeasts and filamentous fungi: assessment according to the methodology of the European Committee on Antimicrobial Susceptibility Testing” (2008).
Values after ≈ are worked out from the molar mass of the structure shown.

Tests used:
Curvularia australiensis = experiment: Antifungal activity against Bipolaris australiensis; type: functional
How it was run: (§1)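 Dematiaceous fungi were tested by the EUCAST spore-forming mold reference procedure: flat-bottom microdilution plates, RPMI 1640 plus 2% glucose, inoculum 2 × 105 to 5 × 10^5 CFU/ml. Endpoints were read visually at 24 and 48 h. Polyenes and azoles: 100% growth reduction vs drug-free control. CPF: minimum effective concentration. Run in duplicate and repeated twice.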

Pichia kudriavzevii [1] = experiment: Antifungal activity against Candida krusei by EUCAST method; type: functional
How it was run: (§2)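 Broth microdilution in flat-bottom plates in RPMI 1640 with 2% glucose; inoculum 0.5 × 105 to 2.5 × 10^5 CFU/ml. MICs were read spectrophotometrically at 24 h. AMB endpoint: ≥90% growth reduction vs drug-free control well. Azole and CPF endpoint: 50% reduction in optical density. MFC was taken as the lowest concentration giving 99% killing.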

Mucor hiemalis = experiment: Antifungal activity against Mucor hiemalis; type: functional
Talaromyces marneffei = experiment: Antifungal activity against Penicillium marneffei; type: functional
Candida parapsilosis [2] = experiment: Antifungal activity against Candida parapsilosis by EUCAST method; type: functional; settings: Lodderomyces parapsilosis; how it was run: as §2
Cryptococcus gattii [3] = experiment: Antifungal activity against Cryptococcus neoformans var. gattii; type: functional, Cryptococcus bacillisporus
How it was run: (§3)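 EUCAST yeast microdilution, modified for nonfermentative yeasts: plates were sealed and agitated at 350 rpm and 30°C for 48 h.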

Fusarium solani = experiment: Antifungal activity against Fusarium solani; type: functional
Aspergillus niger [4] = experiment: Antifungal activity against Aspergillus niger; type: functional
Aspergillus terreus [5] = experiment: Antifungal activity against Aspergillus terreus by EUCAST method; type: functional
Candida albicans [6] = experiment: Antifungal activity against Candida albicans by EUCAST method; type: functional; how it was run: as §2
Scedosporium apiospermum = experiment: Antifungal activity against Scedosporium apiospermum; type: functional
How it was run: (§4)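 Broth microdilution following the EUCAST reference procedure for spore-forming moulds, in flat-bottom plates with RPMI 1640 plus 2% glucose. Inoculum was 2 × 10^5 to 5 × 10^5 CFU/ml. MICs were read visually at 24 and 48 h as 100% growth reduction versus a drug-free control for polyenes and azoles. MEC was used for caspofungin. Tests were run in duplicate and repeated twice.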

[7] = system: Meyerozyma guilliermondii; experiment: Antifungal activity against Candida guilliermondii; type: functional; how it was run: as §2
Geotrichum candidum [8] = experiment: Antifungal activity against Geotrichum candidum by EUCAST method; type: functional
Lichtheimia corymbifera = experiment: Antifungal activity against Absidia corymbifera; type: functional
Geotrichum candidum [9] = experiment: Antifungal activity against Geotrichum candidum; type: functional
Nakaseomyces glabratus [10] = experiment: Antifungal activity against Candida glabrata by EUCAST method; type: functional; how it was run: as §2
Aspergillus flavus [11] = experiment: Antifungal activity against Aspergillus flavus; type: functional
[12] = Antifungal activity against Cryptococcus neoformans var. neoformans; type: functional; settings: Cryptococcus deneoformans; how it was run: as §3
[13] = Antifungal activity against Rhizopus microsporus var. oligosporus; type: functional; how it was run: as §4
Lomentospora prolificans = experiment: Antifungal activity against Scedosporium prolificans; type: functional; how it was run: as §4
Cunninghamella [14] = experiment: Antifungal activity against Cunninghamella species by EUCAST method; type: functional
Trichosporon asahii [15] = experiment: Antifungal activity against Trichosporon asahii by EUCAST method; type: functional
How it was run: (§5)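 Nonfermentative yeasts were tested by the EUCAST microdilution recommendations with one change: plates were sealed and agitated at 350 rpm and 30°C for 48 h.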

Curvularia lunata = experiment: Antifungal activity against Curvularia lunata; type: functional
Candida tropicalis [16] = experiment: Antifungal activity against Candida tropicalis; type: functional; how it was run: as §2
Pichia kudriavzevii [17] = experiment: Antifungal activity against Candida krusei; type: functional
How it was run: (§6)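 EUCAST broth microdilution for yeasts in flat-bottom plates, RPMI 1640 with 2% glucose, inoculum 0.5 × 105 to 2.5 × 10^5 CFU/ml. […] MFC is the lowest concentration giving 99% killing.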

Rhizomucor = experiment: Antifungal activity against Rhizomucor species; type: functional
Cunninghamella [18] = experiment: Antifungal activity against Cunninghamella species; type: functional
Candida albicans [19] = experiment: Antifungal activity against Candida albicans; type: functional; how it was run: as §2
Rhizopus arrhizus = experiment: Antifungal activity against Rhizopus oryzae; type: functional; how it was run: as §4
[20] = Antifungal activity against Cryptococcus neoformans var. neoformans by EUCAST method; type: functional; settings: Cryptococcus deneoformans; how it was run: as §3
Aspergillus terreus [21] = experiment: Antifungal activity against Aspergillus terreus; type: functional
Rhizopus = experiment: Antifungal activity against Rhizopus species; type: functional; how it was run: as §4
Absidia = experiment: Antifungal activity against Absidia species; type: functional
Clavispora lusitaniae [22] = experiment: Antifungal activity against Candida lusitaniae by EUCAST method; type: functional; how it was run: as §2
Trichosporon inkin [23] = experiment: Antifungal activity against Trichosporon inkin by EUCAST method; type: functional; how it was run: as §5
Aspergillus fumigatus [24] = experiment: Antifungal activity against Aspergillus fumigatus by EUCAST method; type: functional
Aspergillus fumigatus [25] = experiment: Antifungal activity against Aspergillus fumigatus; type: functional
Candida tropicalis [26] = experiment: Antifungal activity against Candida tropicalis by EUCAST method; type: functional; how it was run: as §2
Clavispora lusitaniae [27] = experiment: Antifungal activity against Candida lusitaniae; type: functional; how it was run: as §2
Penicillium sp. = experiment: Antifungal activity against Penicillium species; type: functional
Trichosporon inkin [28] = experiment: Antifungal activity against Trichosporon inkin; type: functional; how it was run: as §5
Sporothrix schenckii = experiment: Antifungal activity against Sporothrix schenckii; type: functional; how it was run: as §4
Cryptococcus gattii [29] = experiment: Antifungal activity against Cryptococcus neoformans var. gattii by EUCAST method; type: functional, Cryptococcus bacillisporus; how it was run: as §3
Candida parapsilosis [30] = experiment: Antifungal activity against Candida parapsilosis; type: functional; settings: Lodderomyces parapsilosis; how it was run: as §2
Aspergillus flavus [31] = experiment: Antifungal activity against Aspergillus flavus by EUCAST method; type: functional
Fusarium oxysporum = experiment: Antifungal activity against Fusarium oxysporum; type: functional
Saccharomyces cerevisiae [32] = experiment: Antifungal activity against Saccharomyces cerevisiae; type: functional
How it was run: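 Broth microdilution following EUCAST for fermentative yeasts, in flat-bottom plates with RPMI 1640 plus 2% glucose. Inoculum was 0.5 × 10^5 to 2.5 × 10^5 CFU/ml. End points were read spectrophotometrically at 24 h: ≥90% growth reduction versus a drug-free control for amphotericin B, and 50% OD reduction for azoles and caspofungin. MFC was the lowest concentration giving 99% killing.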

Trichosporon asahii [33] = experiment: Antifungal activity against Trichosporon asahii; type: functional; how it was run: as §5
Saccharomyces cerevisiae [34] = experiment: Antifungal activity against Saccharomyces cerevisiae by EUCAST method; type: functional; how it was run: as §6
[35] = system: Meyerozyma guilliermondii; experiment: Antifungal activity against Candida guilliermondii by EUCAST method; type: functional; how it was run: as §2
[36] = Antifungal activity against Rhinocladiella aquaspersa; type: functional; how it was run: as §1
Aspergillus niger [37] = experiment: Antifungal activity against Aspergillus niger by EUCAST method; type: functional
Mucor = experiment: Antifungal activity against Mucor species; type: functional
Nakaseomyces glabratus [38] = experiment: Antifungal activity against Candida glabrata; type: functional; how it was run: as §2

## C[C@@H](c1ncncc1F)[C@](O)(Cn1cncn1)c1ccc(F)cc1F [VORICONAZOLE]
Curvularia australiensis
  MFC: > 8 µg/mL
Pichia kudriavzevii [1]
  MIC: 0.53 µg/mL (≈ 1.52 µM)
Mucor hiemalis
  MFC: > 8 µg/mL
Talaromyces marneffei
  MFC: > 8 µg/mL
Candida parapsilosis [2]
  MIC: 0.08 µg/mL (≈ 0.229 µM)
Cryptococcus gattii [3]
  MFC: 0.125 µg/mL (≈ 0.358 µM)
Fusarium solani
  MFC: > 8 µg/mL
Aspergillus niger [4]
  MFC: 2 µg/mL (≈ 5.73 µM)
Aspergillus terreus [5]
  MIC: 0.29 µg/mL (≈ 0.83 µM)
Candida albicans [6]
  MIC: 0.13 µg/mL (≈ 0.372 µM)
Scedosporium apiospermum
  MFC: > 8 µg/mL
[7]
  MFC: 0.25 µg/mL (≈ 0.716 µM)
Geotrichum candidum [8]
  MIC: 0.25 µg/mL (≈ 0.716 µM)
Lichtheimia corymbifera
  MFC: > 8 µg/mL
Geotrichum candidum [9]
  MFC: > 4 µg/mL
Nakaseomyces glabratus [10]
  MIC: 1.66 µg/mL (≈ 4.75 µM)
Aspergillus flavus [11]
  MFC: 1 µg/mL (≈ 2.86 µM)
[12]
  MFC: 0.06 µg/mL (≈ 0.172 µM)
[13]
  MFC: > 8 µg/mL
Lomentospora prolificans
  MFC: > 8 µg/mL
Cunninghamella [14]
  MIC: > 8 µg/mL
Trichosporon asahii [15]
  MIC: 0.04 µg/mL (≈ 0.115 µM)
Curvularia lunata
  MFC: > 8 µg/mL
Candida tropicalis [16]
  MFC: 0.12 µg/mL (≈ 0.344 µM)
Pichia kudriavzevii [17]
  MFC: 0.5 µg/mL (≈ 1.43 µM)
Rhizomucor
  MFC: > 8 µg/mL
Cunninghamella [18]
  MFC: > 8 µg/mL
Candida albicans [19]
  MFC: 0.06 µg/mL (≈ 0.172 µM)
Rhizopus arrhizus
  MFC: > 8 µg/mL
[20]
  MIC: 0.05 µg/mL (≈ 0.143 µM)
Aspergillus terreus [21]
  MFC: 1 µg/mL (≈ 2.86 µM)
Rhizopus
  MFC: > 8 µg/mL
Absidia
  MFC: > 8 µg/mL
Clavispora lusitaniae [22]
  MIC: 0.07 µg/mL (≈ 0.2 µM)
Trichosporon inkin [23]
  MIC: 0.05 µg/mL (≈ 0.143 µM)
Aspergillus fumigatus [24]
  MIC: 0.36 µg/mL (≈ 1.03 µM)
Aspergillus fumigatus [25]
  MFC: 0.5 µg/mL (≈ 1.43 µM)
Candida tropicalis [26]
  MIC: 0.48 µg/mL (≈ 1.37 µM)
Clavispora lusitaniae [27]
  MFC: 0.06 µg/mL (≈ 0.172 µM)
Penicillium sp.
  MFC: > 8 µg/mL
Trichosporon inkin [28]
  MFC: 0.03 µg/mL (≈ 0.0859 µM)
Sporothrix schenckii
  MFC: > 8 µg/mL
Cryptococcus gattii [29]
  MIC: 0.05 µg/mL (≈ 0.143 µM)
Candida parapsilosis [30]
  MFC: 0.06 µg/mL (≈ 0.172 µM)
Aspergillus flavus [31]
  MIC: 0.41 µg/mL (≈ 1.17 µM)
Fusarium oxysporum
  MFC: > 8 µg/mL
Saccharomyces cerevisiae [32]
  MFC: > 4 µg/mL
Trichosporon asahii [33]
  MFC: > 8 µg/mL
Saccharomyces cerevisiae [34]
  MIC: 0.29 µg/mL (≈ 0.83 µM)
[35]
  MIC: 0.24 µg/mL (≈ 0.687 µM)
[36]
  MFC: > 8 µg/mL
Aspergillus niger [37]
  MIC: 0.33 µg/mL (≈ 0.945 µM)
Mucor
  MFC: > 8 µg/mL
Nakaseomyces glabratus [38]
  MFC: > 4 µg/mL
